Test results: ChEMBL document CHEMBL1128460, “Design, synthesis, and structure-activity relationships of a new series of alpha-adrenergic agonists: spiro[(1,3-diazacyclopent-1-ene)-5,2'-(1',2',3',4'- tetrahydronaphthalene)]” (J Med Chem, 1995)

Tests used:
[1] = target: T1, Adrenergic receptor alpha (Rattus norvegicus) (UniProt P15823+P23944+P43140+P22086+P19328+P22909); assay: Alpha adrenergic activity was evaluated as concentration (iv) which increases the arterial pressure by 20 mmHg in the pithed rat; type: functional, organism-based; details: Artery
Canis familiaris [2] = organism: Canis familiaris; assay: Maximal contractile response obtained with the agonist (expressed as a percentage of the maximal contraction to phenylephrine in the dog saphenous vein); type: functional, Canis lupus familiaris
Outline: (§1)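 Vessel segments from mongrel dogs (15–25 kg) anesthetized with pentobarbital (30 mg/kg iv), mounted for isometric tension in physiological saline. Equilibrated 90 min with bath changes every 30 min, rauwolscine (10^-7 M) present throughout. Primed with KCl (100 mM), then phenylephrine (1 µM). Agonist concentration–response curves run at half-log steps, giving EC50 (µM) and Emax as % of phenylephrine maximum; mean ±SD.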

[3] = Ratio of C20 obtained in the absence or presence of [C20 ( 0.1 mg of prazosin ) / C20 (control)]; type: functional
Outline: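 Pithed rats pretreated with tertatolol (100 mg/kg), then 10 min later with prazosin (100 µg/kg). Cumulative iv agonist doses given another 10 min later at 20 s intervals. Arterial pressure recorded, C20 (dose giving +20 mmHg) determined. Ratio calculated as C20(prazosin)/C20(control); 3–6 determinations.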

[4] = target: T1, Adrenergic receptor alpha (Rattus norvegicus); assay: Alpha adrenergic activity was evaluated as maximal pressure response caused by agonist, expressed in mmHg (the maximum obtained with phenylephrine is 150 mmHg).; type: functional
[5] = Ratio of C20 obtained in the absence or presence of [C20 (1 mg of yohimbine.) / C20 (control)]; type: functional
Outline: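 Pithed rat arterial pressure assay with tertatolol (100 mg/kg) pretreatment, then yohimbine (1 mg/kg) 10 min later. Cumulative iv agonist doses given at 20 s intervals after a further 10 min, C20 (+20 mmHg dose) obtained. Ratio expressed as C20(yohimbine)/C20(control); 3–6 determinations.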

Canis familiaris [6] = organism: Canis familiaris; assay: Maximal contractile response obtained with the agonist (expressed as a percentage of the maximal contraction to phenylephrine in the dog femoral artery); type: functional, Canis lupus familiaris; outline: as §1
Canis familiaris [7] = organism: Canis familiaris; assay: Effective concentration for the agonist in the isolated blood vessel using in vitro femoral artery; type: functional; details: Canis lupus familiaris; outline: as §1
Canis familiaris [8] = organism: Canis familiaris; assay: Effective concentration for the agonist in the isolated blood vessel using in vitro saphenous vein; type: functional; details: Canis lupus familiaris; outline: as §1
[9] = target: T2, Adrenergic receptor alpha-1 (Rattus norvegicus, UniProt P15823+P23944+P43140); assay: Displacement of [3H]prazosin from rat cortex Alpha-1 adrenergic receptor
T2 sequence (P15823 whole entry): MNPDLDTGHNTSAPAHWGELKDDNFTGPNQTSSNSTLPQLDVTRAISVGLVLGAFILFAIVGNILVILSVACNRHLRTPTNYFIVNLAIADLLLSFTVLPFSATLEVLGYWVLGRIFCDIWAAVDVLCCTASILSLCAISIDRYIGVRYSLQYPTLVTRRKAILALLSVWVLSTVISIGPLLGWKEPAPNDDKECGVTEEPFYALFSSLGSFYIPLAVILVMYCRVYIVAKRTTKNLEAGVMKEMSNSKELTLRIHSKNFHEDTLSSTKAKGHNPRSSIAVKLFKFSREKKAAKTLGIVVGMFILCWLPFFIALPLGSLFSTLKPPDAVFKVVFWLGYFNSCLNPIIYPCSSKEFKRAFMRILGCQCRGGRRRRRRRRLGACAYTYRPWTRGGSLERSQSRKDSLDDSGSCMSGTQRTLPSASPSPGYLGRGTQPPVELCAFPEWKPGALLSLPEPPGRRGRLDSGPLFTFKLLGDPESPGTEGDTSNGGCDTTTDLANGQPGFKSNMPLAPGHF
T2 sequence (P23944 whole entry): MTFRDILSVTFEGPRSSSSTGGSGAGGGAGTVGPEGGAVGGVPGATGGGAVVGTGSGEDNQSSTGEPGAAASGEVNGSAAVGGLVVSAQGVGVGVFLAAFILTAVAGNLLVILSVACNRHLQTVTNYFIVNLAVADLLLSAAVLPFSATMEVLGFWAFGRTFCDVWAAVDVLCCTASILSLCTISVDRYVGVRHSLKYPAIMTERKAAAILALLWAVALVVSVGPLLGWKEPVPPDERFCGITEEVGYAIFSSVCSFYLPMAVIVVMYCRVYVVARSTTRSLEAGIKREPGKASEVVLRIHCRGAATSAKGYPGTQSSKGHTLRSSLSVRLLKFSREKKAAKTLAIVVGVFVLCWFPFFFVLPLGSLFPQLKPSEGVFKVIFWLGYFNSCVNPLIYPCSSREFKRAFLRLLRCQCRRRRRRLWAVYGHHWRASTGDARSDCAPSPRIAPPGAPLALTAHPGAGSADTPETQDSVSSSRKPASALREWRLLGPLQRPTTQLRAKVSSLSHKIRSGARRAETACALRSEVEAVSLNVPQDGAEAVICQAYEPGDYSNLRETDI
T2 sequence (P43140 whole entry): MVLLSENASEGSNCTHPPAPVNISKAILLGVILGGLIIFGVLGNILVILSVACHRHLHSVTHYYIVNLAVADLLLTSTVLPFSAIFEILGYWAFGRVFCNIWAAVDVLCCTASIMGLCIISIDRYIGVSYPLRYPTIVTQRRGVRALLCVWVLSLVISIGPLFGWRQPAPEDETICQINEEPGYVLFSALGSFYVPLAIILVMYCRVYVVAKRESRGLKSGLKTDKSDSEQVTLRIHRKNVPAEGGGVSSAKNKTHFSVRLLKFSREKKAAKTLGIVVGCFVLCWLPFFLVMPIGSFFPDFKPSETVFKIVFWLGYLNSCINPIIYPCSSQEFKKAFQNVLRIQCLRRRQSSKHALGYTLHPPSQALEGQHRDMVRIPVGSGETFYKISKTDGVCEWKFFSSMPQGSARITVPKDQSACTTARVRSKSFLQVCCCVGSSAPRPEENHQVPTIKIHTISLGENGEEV
Outline: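 Rat cortex membranes labelled with [3H]prazosin (0.3 nM), nonspecific binding with prazosin (10 µM). Nine drug concentrations spanning 3 log units, IC50 by log-probit analysis. Ki by Cheng–Prusoff using Kd from Scatchard saturation. At least three independent experiments in duplicate.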

| Compound | C20 [1] [µg/kg] | Max [4] [mmHg] | EC50 (Canis familiaris [7]) [nM] | EC50 (Canis familiaris [8]) [µM] | Ki [9] [µM] | Emax (Canis familiaris [2]) | Ratio [3] | Ratio [5] | Emax (Canis familiaris [6]) |
| --- | --- | --- | --- | --- | --- | --- | --- | --- | --- |
| COc1ccc2c(c1OC)CCC1(CN=CN1)C2 (stereo not drawn) | 142 | 107 | 50000 | 52 | – | 67 | 2.9 | 2.4 | 21 |
| NC1=NC2(CCc3ccccc3C2)CN1 (stereo not drawn) | 57 | 53 | 50000 | 52 | – | 36 | 2.5 | 26 | 2 |
| COc1cc2c(cc1OC)CC1(CC2)CN=CN1 (stereo not drawn) | 98 | 129 | – | – | – | – | 1.8 | – | – |
| COc1cc(C)cc2c1CCC1(CN=CN1)C2 (stereo not drawn) | 10 | 136 | 800 | 3.9 | 0.6 | 81 | 1.6 | 1 | 60 |
| CCc1ccc2c(c1)CC1(CC2)CN=CN1 (stereo not drawn) | 209 | 61 | – | 75 | – | 50 | 2.5 | 2.6 | 0 |
| Clc1cccc2c1CCC1(CN=CN1)C2 (stereo not drawn) | 7 | 125 | – | – | – | – | 1.3 | 2.8 | – |
| Fc1cc(F)c2c(c1)CC1(CC2)CN=CN1 (stereo not drawn) | 31 | 84 | – | 6.3 | – | 35 | 2.4 | 5.7 | 0 |
| C1=NC2(CCc3ccccc3C2)CO1 (stereo not drawn) | > 10000 | 38 | – | – | – | 0 | – | – | 0 |
| CC(C)Oc1ccc2c(c1)CCC1(CN=CN1)C2 (stereo not drawn) | 74 | 62 | – | 3.9 | – | 15 | 11 | 66 | 0 |
| CN1C=NC2(CCc3ccccc3C2)C1 (stereo not drawn) | 150 | 77 | – | 25 | – | 31 | 2.1 | 2.5 | 0 |
| Clc1cc2c(cc1Cl)CC1(CC2)CN=CN1 (stereo not drawn) | 33 | 101 | – | 44 | – | 36 | 7 | 3.1 | 0 |
| COc1cc2c(c(OC)c1)CCC1(CN=CN1)C2 (stereo not drawn) | 7.9 | 109 | 700 | 7.3 | – | 44 | 2.9 | 2.6 | 25 |
| Clc1cc(Cl)c2c(c1)CCC1(CN=CN1)C2 (stereo not drawn) | 4.2 | 137 | 8000 | 6 | – | 100 | – | – | 75 |
| COc1cc2c(cc1O)CCC1(CN=CN1)C2 (stereo not drawn) | 1.2 | 134 | 1400 | 19 | – | 97 | 9.2 | 2.8 | 69 |
| CC1=NC2(CCc3ccccc3C2)CN1 (stereo not drawn) | 166 | 113 | – | 400 | – | 23 | 1.8 | 5.3 | 0 |
| COc1ccc(SC)c2c1C[C@@H]1[C@@H](C2)OCCN1C | 23 | 123 | 38000 | 0.023 | – | 38 | 5.1 | 2.4 | 28 |
| Oc1cccc2c1CC1(CC2)CN=CN1 (stereo not drawn) | 4.3 | 119 | 39000 | 10 | – | 66 | 0.9 | 12 | 22 |
| FC(F)(F)c1ccc2c(c1)CC1(CC2)CN=CN1 (stereo not drawn) | 320 | 55 | – | – | – | 7 | 10 | 2.7 | – |
| CC(C)(C)c1ccc2c(c1)CC1(CC2)CN=CN1 (stereo not drawn) | 465 | 45 | – | 40 | – | 35 | 1.7 | 1.6 | 0 |

Continued by falling EC50 (Canis familiaris [8]), values first:

| C20 [1] [µg/kg] | Max [4] [mmHg] | EC50 (Canis familiaris [7]) [nM] | EC50 (Canis familiaris [8]) [µM] | Ki [9] [µM] | Compound | Emax (Canis familiaris [2]) | Ratio [3] | Ratio [5] | Emax (Canis familiaris [6]) |
| --- | --- | --- | --- | --- | --- | --- | --- | --- | --- |
| 0.6 | 157 | 850 | 2.7 | – | CCOc1ccc(OCC)c2c1CCC1(CN=CN1)C2 (stereo not drawn) | 68 | 24 | 7.7 | 55 |
| 0.5 | 140 | 3000 | 2.4 | – | Cc1ccc(C)c2c1CCC1(CN=CN1)C2 (stereo not drawn) | 84 | 2.1 | 4.8 | 67 |
| 5.2 | 95 | 26000 | 2.3 | – | NC1=NC2(CCc3ccccc3C2)CO1 (stereo not drawn) | 76 | 3.5 | 19.6 | 18 |
| 5.4 | 114 | 14000 | 2.1 | – | Cc1ccc2c(c1)CCC1(CN=CN1)C2 (stereo not drawn) | 44 | 1.3 | 6.1 | 12 |
| 0.85 | 139 | 2000 | 0.8 | 3.4 | COc1cccc2c1CCC1(CN=CN1)C2 (stereo not drawn) | 101 | 5.4 | 4.7 | 93 |
| 0.06 | 147 | 80 | 0.8 | – | CCOc1ccc(OC)c2c1CCC1(CN=CN1)C2 (stereo not drawn) | 98 | 21.5 | 4.8 | 85 |
| 0.05 | 128 | 120 | 0.3 | 2 | COc1ccc(OC)c2c1CCC1(CN=CN1)C2 (stereo not drawn) | 106 | 21 | 2 | 77 |
| 0.3 | 133 | 1600 | 0.24 | – | Clc1cccc2c1CC1(CC2)CN=CN1 (stereo not drawn) | 95 | 1.9 | 4.7 | 83 |
| – | – | 270 | 0.027 | – | COc1ccc(Cl)c2c1CCC1(CN=CN1)C2 (stereo not drawn) | 106 | – | – | 102 |
